According to ChEMBL document CHEMBL4043246, “Discovery of novel [1,2,4]triazolo[4,3-a]quinoxaline aminophenyl derivatives as BET inhibitors for cancer treatment” (Bioorg Med Chem Lett, 2017):

Key:
[1] = target: Bromodomain-containing protein 4 (Homo sapiens, UniProt O60885); assay: Inhibition of BRD4 BD1-BD2 (unknown origin) using tetraacetylated histone peptide as substrate after 2 hrs by alphascreen assay
[2] = Antiproliferative activity against human TY82 cells; format: functional, cell-based
THP-1 = assay: Antiproliferative activity against human THP1 cells; format: functional, cell-based
[3] = Stability in mouse liver microsomes assessed as parent compound remaining after 30 mins; format: ADME, microsome; conditions: read-out: Stability
Procedure, shortened: (§1)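 Incubated in vitro with mouse, rat or human liver microsomes for 30 minutes. Result expressed as percent of parent compound remaining.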

[4] = Stability in rat liver microsomes assessed as parent compound remaining after 30 mins; format: ADME, microsome; conditions: read-out: Stability; procedure, shortened: as §1
[5] = Stability in human liver microsomes assessed as parent compound remaining after 30 mins; format: ADME, microsome; conditions: read-out: Stability; procedure, shortened: as §1
[6] = Half life in rat at 2 mg/kg, iv; format: ADME, organism-based; conditions: in vivo
Procedure, shortened: (§2)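 Rat pharmacokinetics with single intravenous (2 mg/kg) or oral (5 or 20 mg/kg) dosing. Terminal half-life is reported in hours.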

[7] = AUCt in rat at 2 mg/kg, iv; format: ADME, organism-based; conditions: in vivo
Procedure, shortened: (§3)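 Rat pharmacokinetics with single dosing, either intravenous at 2 mg/kg or oral at 5 or 20 mg/kg. AUC is reported both to the last time point (AUCt) and extrapolated to infinity, in ug.hr/mL.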

[8] = AUCinfinity in rat at 2 mg/kg, iv; format: ADME, organism-based; design: dose 2 mg/kg, time infinity, route intravenous; conditions: in vivo; procedure, shortened: as §3
[9] = Clearance in rat at 2 mg/kg, iv; format: ADME, organism-based; conditions: in vivo
[10] = Volume of distribution at steady state in rat at 2 mg/kg, iv; format: ADME, organism-based; conditions: in vivo, read-out: Vdss
Procedure, shortened: (§4)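 Rat pharmacokinetics after a single intravenous dose of 2 mg/kg or oral doses of 5 mg/kg and 20 mg/kg. Reported parameters are Tmax, Cmax, T1/2, AUCt, AUC∞, CL, Vss and F(%). CL, Vss and F come from the intravenous/oral 2 and 5 mg/kg arms.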

Rattus norvegicus [11] = assay: Tmax in rat at 5 mg/kg, po; format: ADME, organism-based; conditions: in vivo; procedure, shortened: as §4
Rattus norvegicus [12] = assay: Cmax in rat at 5 mg/kg, po; format: ADME, organism-based; design: dose 5 mg/kg, route oral; conditions: in vivo
Procedure, shortened: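 Peak plasma level after single oral dosing in rat at 5 or 20 mg/kg. Cmax is given in mg/mL as printed, with Tmax in hours.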

Rattus norvegicus [13] = assay: Half life in rat at 5 mg/kg, po; format: ADME, organism-based; conditions: in vivo; procedure, shortened: as §2
[14] = AUCt in rat at 5 mg/kg, po; format: ADME, organism-based; conditions: in vivo; procedure, shortened: as §3
Rattus norvegicus [15] = assay: AUCinfinity in rat at 5 mg/kg, po; format: ADME, organism-based; design: dose 5 mg/kg, time infinity, route oral; conditions: in vivo; procedure, shortened: as §3
[16] = Oral bioavailability in rat at 5 mg/kg; format: ADME, organism-based; conditions: in vivo; procedure, shortened: as §4

Row | Structure (SMILES) | IC50 [1] | IC50 [2] | other results
1 | CCC(=O)NCc1cccc(Nc2nc3ccccc3n3c(C)nnc23)c1 | 0.2 µM | 7.6 µM | –
2 | CC(C)(C)OC(=O)NCc1cccc(Nc2nc3ccccc3n3c(-c4ccccc4)nnc23)c1 | > 10 µM | – | –
3 | CC(=O)NCc1cccc(Nc2nc3ccccc3n3c(C)nnc23)c1 | 0.53 µM | > 10 µM | –
4 | CCNC(=O)C[C@@H]1N=C(c2ccc(Cl)cc2)c2cc(OC)ccc2-n2c(C)nnc21 [MOLIBRESIB] | – | 0.39 µM | IC50 (THP-1): 0.29 µM
5 | Cc1nnc2c(Nc3cccc(CN)c3)nc3ccccc3n12 | 0.35 µM | > 10 µM | –
6 | CC(C)(C)OC(=O)NCc1cccc(Nc2nc3ccccc3n3cnnc23)c1 | > 10 µM | – | –
7 | Cc1nnc2c(Nc3cccc(CNC(=O)OC(C)(C)C)c3)nccn12 | 1.5 µM | > 10 µM | –
8 | Cc1nnc2c(Nc3cccc(CNC(=O)C(C)(C)C)c3)nc3ccccc3n12 | 0.097 µM | > 10 µM | –
9 | Cc1nnc2c(Nc3cccc(CNC(=O)OC(C)(C)C)c3)nc3ccccc3n12 | 0.017 to 0.068 µM | 2.5 to 7.1 µM | IC50 (THP-1): 3.4 µM; remaining at 0.5 h [3]: 0.12%; remaining at 0.5 h [4]: 0.19%; remaining at 0.5 h [5]: 27%; half-life [6]: 0.72 h; AUC(0-t) [7]: 4020 ng·h/mL; AUC(0-inf) [8]: 4020 ng·h/mL; clearance [9]: 8.33 mL/min/kg; Vd [10]: 0.46 L/kg; Tmax (Rattus norvegicus [11]): 3.42 h; Cmax (Rattus norvegicus [12]): 340 ng/mL; t1/2 (Rattus norvegicus [13]): 3.69 h; AUC(0-t) [14]: 2110 ng·h/mL; AUC (Rattus norvegicus [15]): 2390 ng·h/mL; bioavailability [16]: 20.9%
10 | CC(C)(C)OC(=O)NCc1cccc(Nc2nc3ccccc3n3c(C(F)(F)F)nnc23)c1 | > 10 µM | – | –
11 | Cc1nnc2c(Nc3ccc(NC(=O)OC(C)(C)C)cc3)nc3ccccc3n12 | 6.4 µM | > 10 µM | –
12 | Cc1sc2c(c1C)C(c1ccc(Cl)cc1)=N[C@@H](CC(=O)Nc1ccc(O)cc1)c1nnc(C)n1-2 [BIRABRESIB] | – | 0.067 µM | IC50 (THP-1): 0.033 µM
13 | CCOC(=O)NCc1cccc(Nc2nc3ccccc3n3c(C)nnc23)c1 | 0.16 µM | > 10 µM | IC50 (THP-1): > 10 µM
14 | Cc1nnc2c(Nc3cccc(CNC(=O)c4ccccc4)c3)nc3ccccc3n12 | 0.64 µM | 8.6 µM | –
15 | CCc1nnc2c(Nc3cccc(CNC(=O)OC(C)(C)C)c3)nc3ccccc3n12 | > 10 µM | – | –
16 | Cc1nnc2c(Nc3cccc(NC(=O)OC(C)(C)C)c3)nc3ccccc3n12 | 0.12 µM | > 10 µM | –
17 | Cc1nnc2c(Nc3ccc(CNC(=O)OC(C)(C)C)cc3)nc3ccccc3n12 | 2.7 µM | > 10 µM | –
